Experimental data published in ChEMBL document CHEMBL4251665, “Ca2+-Signal Transduction Inhibitors, Kujiol A and Kujigamberol B, Isolated from Kuji Amber Using a Mutant Yeast” (J Nat Prod, 2018).
Activity calls are given as the source filed them. The calls are words filed in the database; no cut-off is given here.

What was measured:
WI-38 = assay: Cytotoxicity against human WI38 cells after 48 hrs by MTT assay; type: cell-based; details: WI-38, 48 h
Procedure, shortened: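 WI-38 human diploid lung fibroblasts cultured in DMEM at 5 × 10^3 cells/well, then tested for cytotoxicity.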

Saccharomyces cerevisiae = assay: Inhibition of calcium signal transduction pathway in Saccharomyces cerevisiae YNS17 assessed as growth restoration; type: functional, organism-based
Procedure, shortened: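 Mutant S. cerevisiae YNS17 plate assay. Samples dissolved in MeOH and spotted on plates; growth-restored zones scored over 0.5 to 0.13 μg/spot. Positive control: FK506 at 2.5 ng/spot.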

HL-60 = assay: Cytotoxicity against human HL60 cells after 48 hrs by MTT assay; type: cell-based; details: HL-60, 48 h
Procedure, shortened: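 HL60 cells grown in RPMI 1640 with 10% heat-inactivated FBS and penicillin (50 units/mL)–streptomycin (50 μg/mL). Exposed to samples for 48 h at 37 °C, humidified, 5% CO2. Viability read by MTT assay; IC50 derived.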

[1] = target: T1, Glycogen synthase kinase-3 beta (Homo sapiens, UniProt P49841); assay: Inhibition of human GSK-3beta using peptide substrate
Homo sapiens [2] = organism: Homo sapiens; assay: Inhibition of calcineurin (unknown origin) using DLDVPIPGRFDRRVpSVAAE as substrate by malachite green based colorimetric method
Homo sapiens [3] = organism: Homo sapiens; assay: Inhibition of calcineurin (unknown origin) at 200 uM using DLDVPIPGRFDRRVpSVAAE as substrate by malachite green based colorimetric method
[4] = target: T1, Glycogen synthase kinase-3 beta; assay: Inhibition of human GSK-3beta at 200 uM using peptide substrate
Target sequence in this assay (P49841 whole entry, looked up): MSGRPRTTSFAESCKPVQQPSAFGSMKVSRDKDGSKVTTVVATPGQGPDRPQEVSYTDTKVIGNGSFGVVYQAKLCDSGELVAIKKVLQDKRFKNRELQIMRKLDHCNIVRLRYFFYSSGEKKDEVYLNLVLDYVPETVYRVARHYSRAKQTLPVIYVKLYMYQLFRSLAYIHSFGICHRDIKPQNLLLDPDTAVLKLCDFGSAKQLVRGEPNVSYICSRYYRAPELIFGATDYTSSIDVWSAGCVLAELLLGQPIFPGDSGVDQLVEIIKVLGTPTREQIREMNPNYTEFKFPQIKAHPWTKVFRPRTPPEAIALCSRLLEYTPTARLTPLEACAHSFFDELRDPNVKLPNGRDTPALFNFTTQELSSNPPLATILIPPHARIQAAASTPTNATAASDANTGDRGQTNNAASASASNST

Row | Structure (SMILES) | IC50 (WI-38) [µM] | inhibition (Saccharomyces cerevisiae) | IC50 (HL-60) [µM] | IC50 [1] [µM] | inhibition [1] | inhibition (Homo sapiens [2]) | inhibition (Homo sapiens [3]) | inhibition [4]
1 | Cc1ccc2c(c1CCC(C)C)CCC[C@]2(C)CO [KUJIGAMBEROL] | > 50 |  |  |  |  |  |  | 
2 | Cc1ccc2c(c1)CC[C@H]1[C@@](C)(CO)CCC[C@]21C | > 50 | Dose-dependent effect | 7.1 | 178 | Dose-dependent effect | Dose-dependent effect |  | 
3 | Cc1ccc2c(c1CCC(C)(C)O)CCCC2(C)C | > 50 | Dose-dependent effect | 41.7 |  |  |  | inactive | inactive
